Key:
Assay type in all cases: functional
[1] = tested on: ACHN; assay: Growth inhibition of human ACHN cells assessed as cell growth at 10^-7 M incubated for 48 hrs by sulforhodamine B assay; settings: read-out: Activity
Method in brief: (§1)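 Five-dose assay: five concentrations from 10-fold or ½-log serial dilutions. Cells are plated at 5,000–40,000 per well according to doubling time, grown 24 h, then exposed 48 h at 37 °C, 5% CO₂. Fixed with cold 50% TCA (final addition) for 60 min at 4 °C and stained with 0.4% SRB in 1% acetic acid. Bound dye is solubilized in 10 mM Tris base and read at 515 nm. GI₅₀ is where [(Ti−Tz)/(C−Tz)]×100 = 50, with a time-zero plate as Tz.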

[2] = tested on: Malme-3M; assay: Growth inhibition of human MALME-3M cells assessed as cell growth at 10^-8 M incubated for 48 hrs by sulforhodamine B assay; settings: read-out: Activity
[3] = Growth inhibition of human UACC62 cells assessed as cell growth at 10^-4 M incubated for 48 hrs by sulforhodamine B assay; settings: UACC-62, 48 h, read-out: Activity
[4] = tested on: SK-MEL-2; assay: Growth inhibition of human SK-MEL-2 cells assessed as cell growth at 10^-6 M incubated for 48 hrs by sulforhodamine B assay; settings: SK-MEL-2, 48 h, read-out: Activity
[5] = tested on: MCF7; assay: Growth inhibition of human MCF7 cells incubated for 48 hrs by sulforhodamine B assay; settings: MCF7, 48 h
Method in brief: (§2)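 Cells were plated at 5,000–40,000 per well according to doubling time and preincubated 24 h at 37 °C in 5% CO2; time-zero plates were then TCA-fixed. Five concentrations (10-fold or ½-log dilutions, DMSO stock) were incubated 48 h. Cells were TCA-fixed, stained with 0.4% SRB and read at 515 nm. GI50 was taken where [(Ti−Tz)/(C−Tz)]×100 = 50.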

[6] = tested on: SK-MEL-28; assay: Growth inhibition of human SK-MEL-28 cells incubated for 48 hrs by sulforhodamine B assay; settings: SK-MEL-28, 48 h; method in brief: as §2
[7] = tested on: MCF7; assay: Growth inhibition of human MCF7 cells assessed as cell growth at 10^-7 M incubated for 48 hrs by sulforhodamine B assay; settings: MCF7, 48 h, read-out: Activity
[8] = Growth inhibition of human SNB75 cells assessed as cell growth at 10^-8 M incubated for 48 hrs by sulforhodamine B assay; settings: SNB-75, 48 h, read-out: Activity
[9] = tested on: EKVX; assay: Growth inhibition of human EKVX cells assessed as cell growth at 10^-5 M incubated for 48 hrs by sulforhodamine B assay; settings: read-out: Activity
Method in brief: (§3)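 Cells seeded at 5,000–40,000/well according to doubling time and preincubated 24 h at 37 °C, 5% CO2. Time-zero plates were TCA-fixed. DMSO concentrate was diluted in medium with 50 µg/ml gentamicin to give five concentrations (10-fold or ½ log steps), then exposed 48 h. Cells were TCA-fixed, stained with 0.4% SRB and read at 515 nm. Percent growth was taken against time-zero and control; GI50, TGI and LC50 derived.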

[10] = tested on: NCI-H460; assay: Growth inhibition of human NCI-H460 cells assessed as cell growth at 10^-4 M incubated for 48 hrs by sulforhodamine B assay; settings: NCI-H460, 48 h, read-out: Activity
[11] = tested on: ACHN; assay: Growth inhibition of human ACHN cells incubated for 48 hrs by sulforhodamine B assay; method in brief: as §1
[12] = Growth inhibition of human HL-60(TB) cells assessed as cell growth at 10^-6 M incubated for 48 hrs by sulforhodamine B assay; settings: HL-60, 48 h, read-out: Activity
Method in brief: (§4)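 Cells plated at 5,000–40,000/well according to doubling time and preincubated 24 h at 37 °C, 5% CO₂, with time-zero plates TCA-fixed. Drugs were kept as DMSO concentrates at 400× the top concentration and diluted in medium with 50 µg/ml gentamicin. Five 10-fold or ½-log dilutions were run for 48 h, followed by SRB staining and A515. Percent growth = (Ti−Tz)/(C−Tz)×100, or (Ti−Tz)/Tz×100 when Ti<Tz.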

[13] = tested on: MCF7; assay: Growth inhibition of human MCF7 cells assessed as cell growth at 10 uM incubated for 48 hrs by sulforhodamine B assay; settings: MCF7, 48 h, read-out: Activity
[14] = tested on: NCI-H522; assay: Growth inhibition of human NCI-H522 cells assessed as cell growth at 10 uM incubated for 48 hrs by sulforhodamine B assay; settings: NCI-H522, 48 h, read-out: Activity
[15] = tested on: 786-0; assay: Growth inhibition of human 786-0 cells assessed as cell growth at 10 uM incubated for 48 hrs by sulforhodamine B assay; settings: 786-0, 48 h, read-out: Activity
Method in brief: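 One-dose screen at 10 µM final. Cells are plated at 5,000–40,000 per well according to doubling time and preincubated 24 h at 37 °C, 5% CO₂. Compound (DMSO stock diluted in medium with 50 µg/ml gentamicin) is then added for 48 h. Growth percent is read by sulforhodamine B staining, absorbance at 515 nm.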

[16] = Growth inhibition of human HCT15 cells assessed as cell growth at 10^-4 M incubated for 48 hrs by sulforhodamine B assay; settings: HCT-15, 48 h, read-out: Activity; method in brief: as §3
[17] = Growth inhibition of human HCT15 cells incubated for 48 hrs by sulforhodamine B assay; settings: HCT-15, 48 h; method in brief: as §3
[18] = tested on: A498; assay: Growth inhibition of human A498 cells assessed as cell growth at 10^-8 M incubated for 48 hrs by sulforhodamine B assay; settings: A498, 48 h, read-out: Activity; method in brief: as §1
[19] = tested on: K562; assay: Growth inhibition of human K562 cells assessed as cell growth at 10^-6 M incubated for 48 hrs by sulforhodamine B assay; settings: K562, 48 h, read-out: Activity
[20] = Growth inhibition of human SF295 cells assessed as cell growth at 10^-6 M incubated for 48 hrs by sulforhodamine B assay; settings: SF-295, 48 h, read-out: Activity
[21] = tested on: HT-29; assay: Growth inhibition of human HT-29 cells incubated for 48 hrs by sulforhodamine B assay; settings: HT-29, 48 h; method in brief: as §2
[22] = Growth inhibition of human HL-60(TB) cells assessed as cell growth at 10^-8 M incubated for 48 hrs by sulforhodamine B assay; settings: HL-60, 48 h, read-out: Activity; method in brief: as §4
[23] = read-out: LC50 (the source's name)
[24] = read-out: pLC50 (the source's name) (converted)

SMILES: Clc1ccc(-c2nc(Nc3ccc(-c4nc5ccccc5[nH]4)cc3)nc(N3CCOCC3)n2)cc1
- growth at 0.1 µM [1]: 99%
- growth at 0.01 µM [2]: 96%
- growth at 100 µM [3]: -13%
- growth at 1 µM [4]: 97%
- GI50 ([5]; read-out: GI50): 194 nM
- TGI ([5]; read-out: TGI): 490 nM
- GI50 ([5]; read-out: pGI50 (converted)): 195 nM
- TGI ([5]; read-out: pTGI (converted)): 490 nM
- GI50 ([6]; read-out: GI50): 1600 nM
- TGI ([6]; read-out: TGI): 3220 nM
- GI50 ([6]; read-out: pGI50 (converted)): 1580 nM
- TGI ([6]; read-out: pTGI (converted)): 3240 nM
- growth at 0.1 µM [7]: 86%
- growth at 0.01 µM [8]: 83%
- growth at 10 µM [9]: -80%
- growth at 100 µM [10]: -33%
- GI50 ([11]; read-out: GI50): 1050 nM
- TGI ([11]; read-out: TGI): 2380 nM
- GI50 ([11]; read-out: pGI50 (converted)): 1050 nM
- TGI ([11]; read-out: pTGI (converted)): 2400 nM
- growth at 1 µM [12]: -29%
- growth at 10 µM [13]: -73.8%
- growth at 10 µM [14]: -73.9%
- growth at 10 µM [15]: -94.5%
- growth at 100 µM [16]: -10%
- GI50 ([17]; read-out: GI50): 188 nM
- TGI ([17]; read-out: TGI): 412 nM
- GI50 ([17]; read-out: pGI50 (converted)): 191 nM
- TGI ([17]; read-out: pTGI (converted)): 407 nM
- growth at 0.01 µM [18]: 94%
- growth at 1 µM [19]: -63%
- growth at 1 µM [20]: 77%
- GI50 ([21]; read-out: GI50): 228 nM
- TGI ([21]; read-out: TGI): 523 nM
- GI50 ([21]; read-out: pGI50 (converted)): 229 nM
- TGI ([21]; read-out: pTGI (converted)): 525 nM
- growth at 0.01 µM [22]: 97%

SMILES: c1ccc2[nH]c(-c3ccc(Nc4nc(N5CCCCC5)nc(N5CCOCC5)n4)cc3)nc2c1
- growth at 0.1 µM [1]: 95%
- growth at 0.01 µM [2]: 86%
- growth at 100 µM [3]: -38%
- growth at 1 µM [4]: 101%
- GI50 ([5]; read-out: GI50): 2400 nM
- CC50 [5, 23]: > 100000 nM
- TGI ([5]; read-out: TGI): 7900 nM
- GI50 ([5]; read-out: pGI50 (converted)): 2400 nM
- CC50 [5, 24]: > 100000 nM
- TGI ([5]; read-out: pTGI (converted)): 7940 nM
- GI50 ([6]; read-out: GI50): 1800 nM
- CC50 [6, 23]: 8970 nM
- TGI ([6]; read-out: TGI): 4020 nM
- GI50 ([6]; read-out: pGI50 (converted)): 1820 nM
- CC50 [6, 24]: 8910 nM
- TGI ([6]; read-out: pTGI (converted)): 3980 nM
- growth at 0.1 µM [7]: 91%
- growth at 0.01 µM [8]: 75%
- growth at 10 µM [9]: 5%
- growth at 100 µM [10]: -45%
- GI50 ([11]; read-out: GI50): 3140 nM
- CC50 [11, 23]: > 100000 nM
- TGI ([11]; read-out: TGI): > 100000 nM
- GI50 ([11]; read-out: pGI50 (converted)): 3160 nM
- CC50 [11, 24]: > 100000 nM
- TGI ([11]; read-out: pTGI (converted)): > 100000 nM
- growth at 1 µM [12]: 100%
- growth at 10 µM [13]: 3.49%
- growth at 10 µM [14]: 9.25%
- growth at 10 µM [15]: -57.3%
- growth at 100 µM [16]: -22%
- GI50 ([17]; read-out: GI50): 1880 nM
- CC50 [17, 23]: > 100000 nM
- TGI ([17]; read-out: TGI): 4380 nM
- GI50 ([17]; read-out: pGI50 (converted)): 1860 nM
- CC50 [17, 24]: > 100000 nM
- TGI ([17]; read-out: pTGI (converted)): 4370 nM
- growth at 0.01 µM [18]: 92%
- growth at 1 µM [19]: 109%
- growth at 1 µM [20]: 84%
- GI50 ([21]; read-out: GI50): 2440 nM
- CC50 [21, 23]: > 100000 nM
- TGI ([21]; read-out: TGI): 5560 nM
- GI50 ([21]; read-out: pGI50 (converted)): 2450 nM
- CC50 [21, 24]: > 100000 nM
- TGI ([21]; read-out: pTGI (converted)): 5620 nM
- growth at 0.01 µM [22]: 98%

Source: ChEMBL document CHEMBL3808334, “Synthesis and in vitro evaluation of novel triazine analogues as anticancer agents and their interaction studies with bovine serum albumin” (Eur J Med Chem, 2016)
